Assays:
[1] = tested on: Panel leukemia (Carcinoma cell lines); experiment: Inhibitory activity against leukemia cell line; format: functional, cell-based; details: for IC50: Homo sapiens, Panel leukemia (Carcinoma cell lines); for Log IC50: panel leukemia (carcinoma cell lines)
[2] = tested on: non-small-cell lung cancer cell lines (Homo sapiens); experiment: Inhibitory activity against non-small-cell lung cancer cell lines; details: for IC50: Homo sapiens
Colon cell = experiment: Inhibitory activity against Colon cell line; format: functional, cell-based; details: for IC50: Homo sapiens, Colon cell; for Log IC50: colon cell
Breast carcinoma cell = experiment: Inhibitory activity against breast cell line; format: functional, cell-based; details: for IC50: Homo sapiens, Breast carcinoma cell; for Log IC50: breast carcinoma cell
[3] = tested on: NCI-60 human tumor cell line panel (Homo sapiens); experiment: Mean concentration causing inhibition of cell growth in the NCI-60 human tumor cell line panel.
CNS cell = experiment: Inhibitory activity against CNS cell line; format: functional, cell-based; details: for IC50: Homo sapiens, CNS cell
Prostate cell = experiment: Inhibitory activity against prostate cell line; format: functional, cell-based; details: for IC50: Homo sapiens, Prostate cell
3Y1 cell line = experiment: Cytotoxicity in 3Y1 cells.; format: functional, Rattus norvegicus; set-up: unit not given here
Method in brief: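 Rat normal fibroblast 3Y1 cells grown in Dulbecco's modified MEM with 10% fetal calf serum, 5% CO2, humidified. Exponentially growing cells exposed to compounds for 24 h. Relative cell number = cell number at 24 h per initial cell number at 0 h × 100; DNA content distribution read by laser scanning cytometry.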

Renal cell = experiment: Inhibitory activity against renal cell line; format: functional, cell-based; details: for IC50: Homo sapiens, Renal cell
Ovarian carcinoma cell = experiment: Inhibitory activity against ovarian cell line; format: functional, cell-based; details: for IC50: Homo sapiens, Ovarian carcinoma cell
Melanoma cell = experiment: Inhibitory activity against melanoma cell line; format: functional, cell-based; details: for IC50: Homo sapiens, Melanoma cell
[4] = tested on: NCI-60 human tumor cell line panel (Homo sapiens); experiment: Cytostatic effect in NCI-60 human tumor cell lines.; set-up: unit not given here

| Compound | IC50 [1] | IC50 [2] | IC50 (Colon cell) | IC50 (Breast carcinoma cell) | GI50 ([3]; Homo sapiens, NCI-60 panel) | IC50 (CNS cell) | IC50 (Prostate cell) | LC50 (3Y1 cell line) | IC50 (Renal cell) | IC50 (Ovarian carcinoma cell) | IC50 (Melanoma cell) | TGI [4] | other results |
| --- | --- | --- | --- | --- | --- | --- | --- | --- | --- | --- | --- | --- | --- |
| CC(C)=CCN1C(=O)[C@@H]2CCCN2C(=O)[C@@H]1Cc1c[nH]c2ccccc12 (stereo in doubt) | 61.7 µM | 97.7 µM | 95.5 µM | 89.1 µM | 85.1 µM | > 100 µM | > 100 µM | >-4 | > 100 µM | > 100 µM | > 100 µM | -4.01 | – |
| O=C1[C@@H]2Cc3c([nH]c4ccccc34)[C@@H](c3ccccc3)N2C(=O)[C@@H]2CCCN12 | 40.7 µM | 52.5 µM | 45.7 µM | 49 µM | 51.3 µM | 61.7 µM | 63.1 µM | >-4 | 50.1 µM | 56.2 µM | 50.1 µM | >-4 | – |
| CC(C)C[C@H]1c2[nH]c3ccccc3c2C[C@H]2C(=O)N3CCC[C@H]3C(=O)N21 | 36.3 µM | 77.6 µM | 67.6 µM | 63.1 µM | 70.8 µM | 83.2 µM | 83.2 µM | >-4 | 74.1 µM | 79.4 µM | 87.1 µM | – | – |
| O=C1[C@@H]2CCCN2C(=O)[C@H](Cc2c[nH]c3ccccc23)N1C/C=C/c1ccccc1 | 22.9 µM | 32.4 µM | 35.5 µM | 27.5 µM | 31.6 µM | 37.2 µM | 39.8 µM | -4.01 | 35.5 µM | 44.7 µM | 43.7 µM | -4.07 | – |
| CC(C)C[C@@H]1c2[nH]c3ccccc3c2C[C@H]2C(=O)N3CCC[C@H]3C(=O)N12 | 77.6 µM | 93.3 µM | > 100 µM | 87.1 µM | 93.3 µM | 85.1 µM | > 100 µM | >-4 | 97.7 µM | > 100 µM | > 100 µM | >-4 | – |
| COc1cc([C@@H]2c3[nH]c4ccccc4c3C[C@H]3C(=O)N4CCC[C@H]4C(=O)N23)cc(OC)c1OC | 32.4 µM | 69.2 µM | 74.1 µM | 46.8 µM | 66.1 µM | 74.1 µM | 72.4 µM | >-4 | 77.6 µM | 77.6 µM | 87.1 µM | -4.01 | – |
| CC(C)=C[C@H]1c2[nH]c3ccccc3c2C[C@H]2C(=O)N3CCC[C@H]3C(=O)N21 (stereo in doubt) [DEMETHOXYFUMITREMORGIN C] | – | – | – | – | – | – | – | – | – | – | – | – | Log IC50 [1]: -4.16; Log IC50 [2]: -4.03; Log IC50 (Colon cell): -4.02; Log IC50 (Breast carcinoma cell): > -4; GI50 [3]: 95.5 µM; Log IC50 (CNS cell; cns cell): -4; Log IC50 (Prostate cell; prostate cell): > -4; Log IC50 (Renal cell; renal cell): > -4; Log IC50 (Ovarian carcinoma cell; ovarian carcinoma cell): > -4; Log IC50 (Melanoma cell; melanoma cell): > -4 |
| O=C1[C@@H]2Cc3c([nH]c4ccccc34)[C@H](c3ccccc3)N2C(=O)[C@@H]2CCCN12 | 13.8 µM | 63.1 µM | 41.7 µM | 36.3 µM | 47.9 µM | > 100 µM | 85.1 µM | >-4 | 42.7 µM | 57.5 µM | 51.3 µM | >-4 | – |
| COc1cc([C@@H]2c3[nH]c4ccccc4c3C[C@H]3C(=O)N4CCC[C@H]4C(=O)N23)cc(OC)c1O | > 100 µM | > 100 µM | > 100 µM | > 100 µM | > 100 µM | > 100 µM | > 100 µM | >-4 | > 100 µM | > 100 µM | > 100 µM | >-4 | – |
| COc1cc([C@H]2c3[nH]c4ccccc4c3C[C@H]3C(=O)NCC(=O)N23)cc(OC)c1O (relative stereo) | > 100 µM | > 100 µM | > 100 µM | > 100 µM | > 100 µM | > 100 µM | > 100 µM | >-4 | > 100 µM | > 100 µM | > 100 µM | >-4 | – |
| COc1cc(CN2C(=O)[C@@H]3CCCN3C(=O)[C@@H]2Cc2c[nH]c3ccccc23)cc(OC)c1OC | 13.2 µM | 42.7 µM | 30.2 µM | 33.9 µM | 30.9 µM | 27.5 µM | 57.5 µM | -4.01 | 30.2 µM | 40.7 µM | 28.8 µM | -4.04 | – |
| COc1cc([C@@H]2c3[nH]c4ccccc4c3C[C@H]3C(=O)NCC(=O)N23)cc(OC)c1O (relative stereo) | 38 µM | 56.2 µM | 46.8 µM | 49 µM | 50.1 µM | 38 µM | 70.8 µM | >-4 | 55 µM | 66.1 µM | 45.7 µM | -4.01 | – |
| COc1cc([C@H]2c3[nH]c4ccccc4c3C[C@H]3C(=O)NCC(=O)N23)cc(OC)c1OC (relative stereo) | 72.4 µM | > 100 µM | > 100 µM | 93.3 µM | 95.5 µM | > 100 µM | > 100 µM | >-4 | 95.5 µM | > 100 µM | > 100 µM | >-4 | – |
| CC(C)=CCN1C(=O)[C@@H]2CCCN2C(=O)[C@@H]1Cc1c[nH]c2ccccc12 (stereo in doubt; 5a) | – | – | – | – | – | – | – | – | – | – | – | >-4 | Log IC50 [1]: > -4; Log IC50 [2]: > -4; Log IC50 (Colon cell): > -4; Log IC50 (Breast carcinoma cell): > -4; GI50 [3]: > 100 µM |
| COc1cc([C@H]2c3[nH]c4ccccc4c3C[C@H]3C(=O)N4CCC[C@H]4C(=O)N23)cc(OC)c1OC | 64.6 µM | 70.8 µM | 93.3 µM | 97.7 µM | 87.1 µM | 95.5 µM | 91.2 µM | >-4 | 95.5 µM | 72.4 µM | 93.3 µM | >-4 | – |
| O=C1[C@H](Cc2c[nH]c3ccccc23)N(Cc2ccccc2)C(=O)[C@@H]2CCCN12 | 85.1 µM | > 100 µM | > 100 µM | > 100 µM | 97.7 µM | > 100 µM | > 100 µM | >-4 | > 100 µM | > 100 µM | > 100 µM | >-4 | – |
